Data: ChEMBL document CHEMBL2331408, “Discovery and structure-activity relationships of pyrrolone antimalarials” (J Med Chem, 2013)

Experiments:
[1] = Drug metabolism in mouse liver microsomes assessed as mono-oxygenation at 1 uM by LC/MS analysis; format: ADME, Microsome
[2] = Partition coefficient, log D of the compound at pH 7.4 by HPLC analysis; format: physicochemical; settings: octanol/water
In short: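 LogD at pH 7.4 measured with a chromatographic gLogD technique.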

[3] = (§1) Intrinsic clearance in mouse liver microsomes at 1 uM by LC/MS analysis; format: ADME, Microsome; settings: liver microsomes, read-out: CLH
In short: (§2)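 Mouse hepatic microsomes; in vitro intrinsic clearance from compound degradation during incubation, expressed as μL/min/mg.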

Liver = test: as §1; format: ADME, Microsome; settings: microsomes, 1 µM; in short: as §2
[4] = Drug metabolism in mouse liver microsomes assessed as bis-oxygenation at 1 uM by LC/MS analysis; format: ADME, Microsome
[5] = Drug metabolism in mouse liver microsomes assessed as morpholine ring cleavage at 1 uM by LC/MS analysis; format: ADME, Microsome

| SMILES | logD [2] | Microsomal intrinsic clearance (CLint) (Liver) | other results |
| --- | --- | --- | --- |
| CCOC(=O)C1=C(O)/C(=C\c2cc(C)n(-c3ccc(F)cc3)c2C)N=C1C | 2.9 |  | Drug metabolism [1]: Active; microsomal CLint at 1 µM [3]: 94 µL/min/mg |
| CCOC(=O)C1=C(C)N/C(=C/c2cc(C)n(-c3cc(OC)c(OC)c(OO)c3)c2C)C1=O | 2.6 |  | microsomal CLint at 1 µM [3]: 63 µL/min/mg |
| CCOC(=O)C1=C(C)N/C(=C/c2cc(C)n(-c3ccc(SC)cc3)c2C)C1=O |  | 66 µL/min/mg | Drug metabolism [1]: Active |
| CCOC(=O)C1=C(C)N/C(=C/c2cc(C)n(-c3ccncc3)c2C)C1=O | 3.2 | 61 µL/min/mg | Drug metabolism [1]: Active; Drug metabolism [4]: Active |
| CCOC(=O)C1=C(C)N/C(=C/c2cc(C)n(-c3ccc(N4CCOCC4)cc3)c2C)C1=O | 3.3 | 31 µL/min/mg | Drug metabolism [5]: Active |
| CCOC(=O)C1=C(C)N/C(=C/c2cc(C)n(-c3ccc(CN4CCCCC4)cc3)c2C)C1=O | 8.5 | 60 µL/min/mg |  |
| CCOC(=O)C1=C(C)N/C(=C/c2cc(C)n(-c3ccc(CN4CCOCC4)cc3)c2C)C1=O | 6.7 | 56 µL/min/mg |  |
| CCOC(=O)C1=C(C)N/C(=C/c2cc(C)n(-c3ccc(CN(C)C)cc3)c2C)C1=O | 8.3 | 31 µL/min/mg |  |

More lines, main results first:

| logD [2] | Microsomal intrinsic clearance (CLint) (Liver) | SMILES | other results |
| --- | --- | --- | --- |
| 2.9 | 150 µL/min/mg | CCOC(=O)C1=C(C)N/C(=C/c2cc(C)n(-c3cccc(OC)c3)c2C)C1=O |  |
|  | 76 µL/min/mg | CCOC(=O)C1=C(C)N/C(=C/c2cc(C)n(-c3ccc(SC(F)(F)F)cc3)c2C)C1=O | Drug metabolism [1]: Active |
|  | 58 µL/min/mg | CCOC(=O)C1=C(C)N/C(=C/c2cc(C)n(-c3ccc(S(=O)(=O)C(F)(F)F)cc3)c2C)C1=O |  |
| 2.1 | 82 µL/min/mg | CCOC(=O)C1=C(C)N/C(=C/c2cc(C)n(-c3cccnc3)c2C)C1=O |  |
|  | 100 µL/min/mg | CCOC(=O)C1=C(C)N/C(=C/c2cc(C)n(Cc3ccc(C(F)(F)F)cc3)c2C)C1=O |  |
|  | 160 µL/min/mg | CCOC(=O)C1=C(C)N/C(=C/c2ccn(-c3ccccc3C(F)(F)F)c2)C1=O |  |
